# ChEMBL document CHEMBL3853360, “Combined Interactions with I1-, I2-Imidazoline Binding Sites and α2-Adrenoceptors To Manage Opioid Addiction” (ACS Med Chem Lett, 2016)
# Experiments:
# [1] = Reduction in morphine dependence expression in CD1 mouse assessed as inhibition of naloxone-precipitated jumping at 10 mg/kg, ip administered acutely 15 mins prior to naloxone challenge relative to control; format: functional, organism-based
# [2] = molecular target: T1, Adrenergic receptor alpha-2 (Rattus norvegicus, UniProt P22086+P19328+P22909); assay: Displacement of [3H]-RX 821002 from alpha2-AR in Sprague-Dawley rat brain membranes after 30 mins by liquid scintillation counting; format: cell membranes, Membrane
# T1 sequence (P22086 whole entry): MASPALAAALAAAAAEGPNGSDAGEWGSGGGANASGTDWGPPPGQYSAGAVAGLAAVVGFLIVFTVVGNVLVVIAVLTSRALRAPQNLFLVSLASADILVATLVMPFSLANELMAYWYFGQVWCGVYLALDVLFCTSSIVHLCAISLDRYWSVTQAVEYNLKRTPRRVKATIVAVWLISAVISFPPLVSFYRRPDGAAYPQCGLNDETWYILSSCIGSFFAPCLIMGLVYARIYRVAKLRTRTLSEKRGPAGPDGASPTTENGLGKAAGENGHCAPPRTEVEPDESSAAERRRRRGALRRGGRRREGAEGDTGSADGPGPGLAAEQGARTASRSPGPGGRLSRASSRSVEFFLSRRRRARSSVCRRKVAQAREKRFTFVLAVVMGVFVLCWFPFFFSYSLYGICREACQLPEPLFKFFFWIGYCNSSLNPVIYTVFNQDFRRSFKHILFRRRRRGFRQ
# T1 sequence (P19328 whole entry): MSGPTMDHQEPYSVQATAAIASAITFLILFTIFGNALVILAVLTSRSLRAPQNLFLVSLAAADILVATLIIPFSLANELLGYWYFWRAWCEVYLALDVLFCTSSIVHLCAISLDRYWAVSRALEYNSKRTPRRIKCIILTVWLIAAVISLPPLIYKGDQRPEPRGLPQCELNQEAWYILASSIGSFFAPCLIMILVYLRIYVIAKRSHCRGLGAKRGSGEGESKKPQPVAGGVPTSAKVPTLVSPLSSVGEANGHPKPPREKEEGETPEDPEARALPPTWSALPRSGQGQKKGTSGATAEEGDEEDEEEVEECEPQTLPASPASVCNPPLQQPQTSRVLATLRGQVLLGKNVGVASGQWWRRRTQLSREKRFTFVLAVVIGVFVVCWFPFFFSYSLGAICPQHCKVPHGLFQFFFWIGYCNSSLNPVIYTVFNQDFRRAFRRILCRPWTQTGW
# T1 sequence (P22909 whole entry): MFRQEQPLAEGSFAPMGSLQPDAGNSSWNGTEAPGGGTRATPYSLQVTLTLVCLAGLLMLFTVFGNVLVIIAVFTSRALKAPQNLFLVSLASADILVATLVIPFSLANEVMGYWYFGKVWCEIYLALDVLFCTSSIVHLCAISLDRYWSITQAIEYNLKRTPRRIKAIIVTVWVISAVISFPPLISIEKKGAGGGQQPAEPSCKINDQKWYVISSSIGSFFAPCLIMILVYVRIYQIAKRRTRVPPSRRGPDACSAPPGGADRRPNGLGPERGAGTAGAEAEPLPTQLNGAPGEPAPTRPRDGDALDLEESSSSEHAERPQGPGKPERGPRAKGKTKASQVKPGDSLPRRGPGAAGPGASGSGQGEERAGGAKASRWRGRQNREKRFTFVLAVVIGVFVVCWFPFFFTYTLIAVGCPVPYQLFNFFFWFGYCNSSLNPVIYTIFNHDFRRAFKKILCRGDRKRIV
# Summary of the method: (§1)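 Radioligand competition binding with pKi determined by displacement. I1 sites: [125I]-p-iodoclonidine on rat kidney membranes. I2 sites: [3H]-2-BFI on rat brain membranes. α2-ARs: [3H]-RX821002 on rat brain membranes.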
# Mus musculus [3] = assay: Reduction in morphine dependence acquisition in CD1 mouse assessed as inhibition of naloxone-precipitated jumping at 5 to 10 mg/kg, ip administered 15 mins prior to each morphine challenge relative to control; format: functional
# Summary of the method: (§2)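 Mice received i.p. test compound (5 or 10 mg/kg) 15 min before each of repeated morphine injections, with vehicle and morphine-only controls. Withdrawal was then precipitated with naloxone. Jumping frequency and somatic signs (rearing, forepaw tremor, teeth chattering; summed frequency) were scored and compared with the morphine group. Data are mean ± SEM of 6–10 animals.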
# Mus musculus [4] = assay: Reduction in morphine dependence acquisition in CD1 mouse assessed as inhibition of naloxone-precipitated rearing frequency at 5 to 10 mg/kg, ip administered 15 mins prior to each morphine challenge relative to control; format: functional; summary of the method: as §2
# [5] = Displacement of [3H]-2-BFI from I2 receptor imidazoline binding site in Sprague-Dawley rat brain membranes after 30 mins by liquid scintillation counting; format: cell membranes, Membrane; summary of the method: as §1
# [6] = molecular target: T2, Alpha-2A adrenergic receptor (Homo sapiens) (UniProt P08913); assay: Antagonist activity at human alpha2a-AR expressed in CHO cells assessed as inhibition of (-)-noradrenaline-induced acidification rate after 240 mins by cytosensor microphysiometric analysis; format: cell-based
# T2 sequence (whole entry): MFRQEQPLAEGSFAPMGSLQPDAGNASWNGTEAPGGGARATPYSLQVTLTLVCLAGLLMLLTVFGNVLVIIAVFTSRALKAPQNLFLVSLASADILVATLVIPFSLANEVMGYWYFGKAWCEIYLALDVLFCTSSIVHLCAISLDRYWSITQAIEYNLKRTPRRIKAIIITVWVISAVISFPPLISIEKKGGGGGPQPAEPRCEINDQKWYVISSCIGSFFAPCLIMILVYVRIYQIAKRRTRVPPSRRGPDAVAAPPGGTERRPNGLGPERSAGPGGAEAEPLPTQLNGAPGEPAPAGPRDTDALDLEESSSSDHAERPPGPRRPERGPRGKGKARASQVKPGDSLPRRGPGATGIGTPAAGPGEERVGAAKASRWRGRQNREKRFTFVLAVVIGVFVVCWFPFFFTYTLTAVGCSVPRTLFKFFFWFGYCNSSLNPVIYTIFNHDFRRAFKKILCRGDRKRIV
# Summary of the method: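 Functional assay in CHO cells stably expressing a single human α2-AR subtype (α2A, α2B or α2C), read on a Cytosensor microphysiometer. Outputs are pEC50, intrinsic activity and, for antagonism, pKb. Intrinsic activity is expressed as a fraction of the full agonist (−)-noradrenaline, set at 1. Values are mean ± SEM of 3–5 separate experiments.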
# Mus musculus [7] = assay: Reduction in morphine dependence acquisition in CD1 mouse assessed as inhibition of naloxone-precipitated teeth chattering frequency at 5 to 10 mg/kg, ip administered 15 mins prior to each morphine challenge relative to control; format: functional; summary of the method: as §2
# [8] = Reduction in morphine dependence expression in CD1 mouse assessed as inhibition of naloxone-precipitated jumping at 5 mg/kg, ip administered acutely 15 mins prior to naloxone challenge relative to control; format: functional, organism-based
smiles,measurement,setting,value
Cc1ccccc1NCC1=NCCN1,inhibition,[1],98%
same,pKi,[2],7.73
same,inhibition (INH),Mus musculus [3],80%
same,inhibition (INH),Mus musculus [4],80%
same,pKi,[5],8.06
same,pKb,[6],7.58
same,inhibition (INH),Mus musculus [7],80%
same,inhibition,[8],96%
